The IC50 is the concentration at which inhibition is half-maximal. A higher IC50 goes with weaker potency in that assay. In general, MIC refers to the smallest concentration in the dilution series that meets the test's criterion for growth inhibition. Low values mean inhibition by little substance, high ones a need for much substance.

The nature of assay [1]: Inhibition of bocillin FL binding to Pseudomonas aeruginosa PAO1 penicillin-binding protein 4. A digest of the protocol: (§1)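 P. aeruginosa PAO1 PBPs were isolated and competed with 10 drug concentrations from 0.06 μg/ml to 32 μg/ml before Bocillin FL labeling. Bands were detected by fluorescence imaging. IC50 was taken as 50% inhibition of Bocillin FL binding versus the no-drug sample.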

Assay [2] addresses Penicillin-binding protein 3 (Pseudomonas aeruginosa, UniProt Q51504). The assay is described as follows: Inhibition of bocillin FL binding to Pseudomonas aeruginosa PAO1 penicillin-binding protein 3. A digest of the protocol:
(§2)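 Isolated P. aeruginosa PAO1 PBPs; drug added at 10 concentrations, 0.06 μg/ml to 32 μg/ml, before Bocillin FL labeling. Labeled PBPs imaged. IC50 is the drug level cutting Bocillin FL binding by 50% versus a no-drug sample.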

Assay [3] in a line: Inhibition of bocillin FL binding to penicillin-resistant Streptococcus pneumoniae OC 8819 penicillin-binding protein 2x. The method in brief:
(§3)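 Whole S. pneumoniae cells were used rather than isolated membranes. Cells were competed with drug and then labeled with Bocillin FL, and PBP bands were visualized by fluorescence imaging. IC50 is the drug concentration that inhibits Bocillin FL binding to each PBP by 50% relative to a no-drug control.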

The next assay concerns Staphylococcus aureus. The assay is described as follows: Antibacterial activity against methicillin-susceptible Staphylococcus aureus ATCC 29213 by CLSI method. The class given is functional.
The nature of assay [4]: Inhibition of bocillin FL binding to Pseudomonas aeruginosa PAO1 penicillin-binding protein 5/6. The method in brief: as §2
The nature of assay [5]: Inhibition of bocillin FL binding to penicillin-resistant Streptococcus pneumoniae OC 8819 penicillin-binding protein 1a. The method in brief: as §3
A further assay deals with Streptococcus pneumoniae. Briefly: Antibacterial activity against penicillin-susceptible Streptococcus pneumoniae OC 8865 by CLSI method. The class given is functional.
Assay [6] in a line: Inhibition of bocillin FL binding to penicillin-susceptible Streptococcus pneumoniae OC 8865 penicillin-binding protein 1b. The method in brief:
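S. pneumoniae OC 8865 PBPs assayed in whole cells; drug competition followed by Bocillin FL labeling and imaging of labeled PBPs. IC50 is 50% inhibition of Bocillin FL binding compared with a no-drug control.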

Assay [7] can be described thus: Inhibition of bocillin FL binding to penicillin-resistant Streptococcus pneumoniae OC 8819 penicillin-binding protein 2a. A digest of the protocol:
as §3

The nature of assay [8]: Inhibition of bocillin FL binding to Pseudomonas aeruginosa PAO1 penicillin-binding protein 1a. The method in brief: as §1
Assay [9] can be described thus: Inhibition of bocillin FL binding to penicillin-susceptible Streptococcus pneumoniae OC 8865 penicillin-binding protein 1a. A digest of the protocol:
as §3

Assay [10] concerns the target T1, Penicillin-binding protein 1 (Staphylococcus aureus, UniProt Q53725).
T1 sequence (Q53725 whole entry): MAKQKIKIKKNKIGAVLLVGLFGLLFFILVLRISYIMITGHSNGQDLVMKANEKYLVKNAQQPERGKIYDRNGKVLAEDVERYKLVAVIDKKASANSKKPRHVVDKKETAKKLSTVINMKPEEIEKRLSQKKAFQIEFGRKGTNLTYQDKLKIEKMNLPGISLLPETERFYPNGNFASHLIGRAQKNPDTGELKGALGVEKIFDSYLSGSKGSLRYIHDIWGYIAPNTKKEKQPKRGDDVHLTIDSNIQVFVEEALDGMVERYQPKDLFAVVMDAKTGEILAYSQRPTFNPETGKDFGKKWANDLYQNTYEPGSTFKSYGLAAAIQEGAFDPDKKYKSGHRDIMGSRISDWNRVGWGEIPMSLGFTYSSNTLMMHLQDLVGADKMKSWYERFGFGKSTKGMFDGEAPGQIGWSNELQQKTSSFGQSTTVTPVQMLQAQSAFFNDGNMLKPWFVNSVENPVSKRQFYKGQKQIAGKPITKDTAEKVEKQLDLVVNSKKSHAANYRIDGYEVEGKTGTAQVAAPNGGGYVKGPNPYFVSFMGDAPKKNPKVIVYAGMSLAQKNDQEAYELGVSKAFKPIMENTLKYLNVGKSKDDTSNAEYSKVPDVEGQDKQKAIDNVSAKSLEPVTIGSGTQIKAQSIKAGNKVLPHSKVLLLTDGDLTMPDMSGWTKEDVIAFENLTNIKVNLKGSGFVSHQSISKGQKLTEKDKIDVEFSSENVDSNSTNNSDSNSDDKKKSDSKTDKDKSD
Briefly: Inhibition of bocillin FL binding to methicillin-susceptible Staphylococcus aureus ATCC 29213 penicillin-binding protein 1. The method in brief:
(§4)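 Isolated S. aureus ATCC 29213 PBPs exposed to drug over 0.001 μg/ml to 50 μg/ml, followed by Bocillin FL labeling and fluorescence imaging. IC50 is 50% inhibition of Bocillin FL binding relative to no-drug control.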

Assay [11] addresses T2, Penicillin-binding protein 3 (Staphylococcus aureus, UniProt Q5D1F0).
T2 sequence (Q5D1F0 whole entry): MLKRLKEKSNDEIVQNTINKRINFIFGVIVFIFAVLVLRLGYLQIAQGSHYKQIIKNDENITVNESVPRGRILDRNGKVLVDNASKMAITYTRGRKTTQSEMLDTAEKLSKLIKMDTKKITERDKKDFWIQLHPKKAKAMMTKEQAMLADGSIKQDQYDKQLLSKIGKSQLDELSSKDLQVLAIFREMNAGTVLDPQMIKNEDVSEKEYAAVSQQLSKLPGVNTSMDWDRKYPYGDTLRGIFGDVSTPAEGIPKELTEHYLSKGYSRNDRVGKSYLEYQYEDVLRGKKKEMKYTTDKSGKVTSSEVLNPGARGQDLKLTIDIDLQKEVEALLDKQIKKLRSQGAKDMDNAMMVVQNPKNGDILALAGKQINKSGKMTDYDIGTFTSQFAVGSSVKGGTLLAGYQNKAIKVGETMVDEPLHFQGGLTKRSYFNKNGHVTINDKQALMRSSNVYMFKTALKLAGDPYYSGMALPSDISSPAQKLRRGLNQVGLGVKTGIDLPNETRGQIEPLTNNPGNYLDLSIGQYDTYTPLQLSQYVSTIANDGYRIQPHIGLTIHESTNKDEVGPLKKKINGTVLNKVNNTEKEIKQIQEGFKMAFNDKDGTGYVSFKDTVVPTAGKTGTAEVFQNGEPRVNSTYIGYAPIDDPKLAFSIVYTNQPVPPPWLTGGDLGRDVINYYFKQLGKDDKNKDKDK
Briefly: Inhibition of bocillin FL binding to methicillin-susceptible Staphylococcus aureus ATCC 29213 penicillin-binding protein 3. The method in brief:
as §4

A short description of assay [12]: Inhibition of bocillin FL binding to penicillin-resistant Streptococcus pneumoniae OC 8819 penicillin-binding protein 1b. The method in brief: as §3

In brackets after ≈: the same amount, converted by molar mass.

Sequence of Penicillin-binding protein 3 (Pseudomonas aeruginosa, UniProt Q51504) (Q51504 whole entry): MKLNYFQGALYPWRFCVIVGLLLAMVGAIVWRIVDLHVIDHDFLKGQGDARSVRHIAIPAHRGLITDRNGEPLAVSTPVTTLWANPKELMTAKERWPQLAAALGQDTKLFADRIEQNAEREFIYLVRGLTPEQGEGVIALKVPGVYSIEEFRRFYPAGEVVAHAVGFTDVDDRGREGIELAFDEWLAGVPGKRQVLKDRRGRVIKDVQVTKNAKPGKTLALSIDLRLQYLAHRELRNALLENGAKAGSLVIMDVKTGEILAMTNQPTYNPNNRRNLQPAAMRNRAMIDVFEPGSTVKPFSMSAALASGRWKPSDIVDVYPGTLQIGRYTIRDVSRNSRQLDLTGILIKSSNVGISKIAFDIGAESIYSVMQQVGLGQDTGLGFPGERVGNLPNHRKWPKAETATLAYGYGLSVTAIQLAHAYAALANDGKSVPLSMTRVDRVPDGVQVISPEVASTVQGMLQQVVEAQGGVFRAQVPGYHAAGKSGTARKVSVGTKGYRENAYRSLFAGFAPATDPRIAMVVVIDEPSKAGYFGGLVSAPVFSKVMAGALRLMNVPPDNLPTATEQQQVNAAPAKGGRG

In the case of `Nc1nc(/C(=N/O)C(=O)N[C@@H]2C(=O)N3C(C(=O)O)=C(/C=C4\CCN([C@@H]5CCNC5)C4=O)CS[C@H]23)ns1` [CEFTOBIPROLE], the IC50 is 0.2 mg/L (≈ 0.374 µM) in assay [1]; 0.187 µM in assay [2]; 1 mg/L (≈ 1.87 µM) in assay [3]; greater than 32 mg/L in [4]; 0.1 mg/L (≈ 0.187 µM) in assay [5]; 0.05 mg/L (≈ 0.0935 µM) in assay [6]. Further, the IC50 was 0.1 mg/L (≈ 0.187 µM) in assay [7]; 0.1 mg/L (≈ 0.187 µM) in assay [8]; 0.03 mg/L (≈ 0.0561 µM) in assay [9]; 0.187 µM in [10]; 0.0935 µM in [11]. In addition, the MIC against Staphylococcus aureus was 0.25 mg/L (≈ 0.468 µM); in the assay with Streptococcus pneumoniae, 0.008 mg/L (≈ 0.015 µM).
As for `CC(C)(O/N=C(\C(=O)N[C@@H]1C(=O)N2C(C(=O)[O-])=C(C[n+]3ccccc3)CS[C@H]12)c1csc(N)n1)C(=O)O` [CEFTAZIDIME], the IC50 in assay [1] was 2 mg/L (≈ 3.66 µM); in assay [2], 0.183 µM; in [4], greater than 32 mg/L; in assay [8], 0.2 mg/L (≈ 0.366 µM).
Turning to `CO/N=C(\C(=O)N[C@@H]1C(=O)N2C(C(=O)O)=C(CSc3nc(=O)c(O)nn3C)CS[C@H]12)c1csc(N)n1` (stereo in doubt) [CEFTRIAXONE], the IC50 in assay [3] stood at 8 mg/L (≈ 14.4 µM); in assay [5] it was 0.02 mg/L (≈ 0.0361 µM); in assay [6], 0.03 mg/L (≈ 0.0541 µM); in [7] it was 0.5 mg/L (≈ 0.902 µM); in [12], 0.02 mg/L (≈ 0.0361 µM); in assay [9], 0.01 mg/L (≈ 0.018 µM). Besides, the results for the IC50 in [10] and in assay [11] were 0.902 µM and 1.8 µM, respectively. Moreover, the MIC in the assay with Staphylococcus aureus stood at 2 mg/L (≈ 3.61 µM); against Streptococcus pneumoniae, 0.03 mg/L (≈ 0.0541 µM).

The values above are taken from ChEMBL document CHEMBL1157359, “Binding of ceftobiprole and comparators to the penicillin-binding proteins of Escherichia coli, Pseudomonas aeruginosa, Staphylococcus aureus, and Streptococcus pneumoniae” (Antimicrob Agents Chemother, 2007).
